Usually pKa stands for the negative logarithm of the acid dissociation constant. By ED50 is commonly meant the midpoint of the dose-response relation.

A short description of data set [1]: Dissociation constant, pKa of the compound. Type of data set: physicochemical.
For data set [2], the system named is Mus musculus. Put plainly: Toxicity in Swiss mouse at 8 mg/kg, po. To be noted: in vivo. The arrangement: dose 8 mg/kg, route oral. The data set is classed as organism-based.
Data set [3] has as its system Rattus norvegicus. Put plainly: Toxicity in iv dosed chronic spinal Sprague-Dawley rat assessed as lethality at cumulative dose of 16 mg/kg, iv. The data set is classed as organism-based. The arrangement: dose 16 mg/kg, route intravenous. The following applies: in vivo.
Data set [4] has as its system Felis catus. Put plainly: Skeletal muscle relaxant activity in po dosed chronic spinal mongrel cat assessed as reduction of flexor spasm administered every 15 mins interval. The data set is classed as functional. Put shortly:
(§1)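 Test agent dissolved in normal saline and given to chronic spinal animals intravenously or by oral gavage as cumulative doses at 15-min intervals. The flexor reflex response was compared against predrug control responses. ED70 is the cumulative dose that reduced the flexor reflex by 70% or more.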

For data set [5], the system named is Felis catus. Put plainly: Skeletal muscle relaxant activity in chronic spinal mongrel cat assessed as reduction of flexor spasm up to 7.5 mg/kg, iv administered every 15 mins interval. Type of data set: functional, organism-based. Set-up: dose 7.5 mg/kg. In short, it runs like this: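 Chronic spinal cat preparation. Test substances in normal saline were given iv in cumulative doses at 15-min intervals, and the flexor reflex response was recorded against predrug control responses. ED70 is the cumulative dose reducing the flexor reflex response by 70% or more.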

Data set [6] relates to Mus musculus. Kind of data set: Anticonvulsant activity in po dosed Swiss mouse assessed as reduction of 3-mercaptopropionic acid-induced tonic extensor-seizures within 3 to 7 mins. The data set is classed as functional. In short, it runs like this:
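Robidoux Swiss male mice, 18–22 g. Test substances in saline given orally 30 min before ip 3-mercaptopropionic acid at 25 mg/kg, which induces tonic-extensor seizures within 3–7 min in 90–100% of mice. ED50 is the dose preventing tonic-extensor seizures in 50% of animals, by regression analysis over at least three doses with ten mice per dose level.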

The test system of data set [7] is Rattus norvegicus. Put plainly: Skeletal muscle relaxant activity in iv dosed chronic spinal Sprague-Dawley rat assessed as reduction of flexor spasm administered every 15 mins interval. The data set is classed as functional. To be noted: 0.25 h. In short, it runs like this:
as §1

The subject of data set [8] is Mus musculus. Put plainly: Toxicity in Swiss mouse at 128 mg/kg, po. Set-up: dose 128 mg/kg, route oral. The data set is classed as organism-based. The following applies: in vivo.
Data set [9] deals with Felis catus. Kind of data set: Skeletal muscle relaxant activity in iv dosed chronic spinal mongrel cat assessed as reduction of flexor spasm administered every 15 mins interval. The data set is classed as functional. To be noted: 0.25 h. Put shortly: as §1
In data set [10] the test system is Felis catus. Kind of data set: Skeletal muscle relaxant activity in chronic spinal mongrel cat assessed as reduction of flexor spasm up to 16 mg/kg, iv administered every 15 mins interval. The data set is classed as functional, organism-based. The arrangement: dose 16 mg/kg. Put shortly:
as §1

Calls of active or inactive are those of the source. The calls are words filed in the database; no cut-off is given here.

As for `NCc1cc(=O)[nH]o1` [MUSCIMOL], the pKa in [1] is 4.78. The Activity entry in the data set on Mus musculus [2] and in the data set with Rattus norvegicus [3] was “Toxic” throughout. On to `NCCCC(=O)O` [GAMMA-AMINOBUTYRIC ACID], for which the pKa in data set [1] stood at 4.04. With `NCCCC(=O)NCc1cc(=O)c(O)co1`, the ED70 entry in the data set on Felis catus [4] was “inactive”.

Consider `NCc1cc(O)no1` [MUSCIMOL], for which the outcome in the data set on Felis catus [5] was inactive. In the data set on Mus musculus [6], the ED50 was 1.34 mg/kg. The ED70 in the data set on Rattus norvegicus [7] was found to be 16 mg/kg. Turning to `NCc1cc(=O)c(O)co1`, the median effective dose (ED50) in the data set with Mus musculus [6] was found to be 15 mg/kg. In addition, the pKa in [1] was 6.6. Also, the Activity entry in the data set on Mus musculus [8] is “Non-toxic”. Moreover, the ED70 in the data set with Felis catus [9] came out at 2.2 mg/kg; in the data set on Rattus norvegicus [7] it was 8 mg/kg; in the data set with Felis catus [4] (0.25 h) it was 4 mg/kg. `O=c1cc(CNCc2ccccc2)occ1O`: the ED70 entry in the data set on Felis catus [4] is “inactive”. In [1], `O=c1cc(CO)occ1O` [KOJIC ACID] gave a pKa of 7.95. On to `NCCc1cc(=O)c(O)co1`, for which the ED70 entry in the data set with Felis catus [4] is “inactive”. For the compound `CC(N)C(=O)NCc1cc(=O)c(O)co1` (stereo not given), the figures for the ED70 with Felis catus [9] and with Rattus norvegicus [7] were 12 mg/kg and 8 mg/kg, respectively. With `NCc1cc(=O)c(O)c[nH]1`, the ED70 result in the data set on Felis catus [4] was “inactive”.

Turning to `Cn1cc(O)c(=O)cc1CN`, in the data set on Felis catus [4], the ED70 result was “inactive”.

As to `CNCc1cc(=O)c(O)co1`, in the data set with Felis catus [4], the ED70 entry was “inactive”.

Consider `NCCCc1cc(=O)c(O)co1`, for which the outcome in the data set with Felis catus [10] was inactive. On to `CN(C)Cc1cc(=O)c(O)co1`, for which the ED70 result in the data set on Felis catus [4] was “inactive”. `NCC(=O)NCc1cc(=O)c(O)co1`: the values for the ED70 with Felis catus [9] and in the data set with Rattus norvegicus [7] were 12 mg/kg and 8 mg/kg, respectively. In the case of `CC(=O)NCc1cc(=O)c(O)co1`, in the data set on Felis catus [4], the ED70 result was “inactive”. Still for that read-out and setting: to `NC(Cl)c1cc(=O)c(O)co1` (stereo not given) belongs “inactive”; to `CC(N)c1cc(=O)c(O)co1` (stereo not given), “inactive”; to `NCCC(=O)NCc1cc(=O)c(O)co1`, “inactive”.
